Laboratory results from paper PMC4545688 (Pain, 2015).

Key:
parental ACE1 cells = test: Prostate cancer cells in vitro growth assay, parental ACE1; type: cell-based, canine; conditions: for effect on cell growth (sensitivity): three day growth assay in vitro
How it was run: (§1)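 Cells were seeded at 3000 cells/well and allowed to adhere overnight at 37°C, 5% CO2. Test compound or staurosporine was prepared as an 8-point, 3-fold DMSO series from a 10 mM stock, giving a final 500-fold dilution of stocks, in triplicate. After 3 days, growth was measured by CellTiter-Glo luminescence, normalised to the DMSO signal (% control), and IC50 was fitted against concentration.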

[1] = test system: GFP-transfected ACE-1 cells; test: Prostate cancer cells in vitro growth assay, GFP-transfected ACE-1; type: cell-based, canine; conditions: for effect on cell growth (sensitivity): three day growth assay in vitro
How it was run: as §1

[2] = test system: CD68+ macrophages and osteoclasts; test: CD68+ cells in tumor-bearing bone sections; type: in vivo, mouse
How it was run: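 Mice received intramedullary femoral injection of GFP+ ACE-1 prostate cancer cells. From day 14 they were given test compound in chow (average 30 mg/kg/day) or control chow ad libitum, n=8/group. At day 65, 20 μm decalcified frozen bone sections were stained with rat anti-mouse CD68 (1:2,000), Cy3 secondary and DAPI. Two 400X confocal images were taken per section from three sections per animal, in GFP+ tumor areas. Blinded counts were made per μm3.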

[3] = test system: ACE-1 prostate cancer cells; test: Radiographic number of cancer cell colonies and overall tumor burden; type: in vivo, mouse
How it was run: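 In the same chow-dosing femoral tumor model, radiographs of tumor-bearing femurs were analysed blind. Images were split into distal and proximal halves and enlarged. Each colony was numbered and traced, defined as a radio-translucent area bounded by radio-opaque woven bone. Colony number per region and total tumor area per femur were recorded, then averaged per treatment group.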

PC-3 = test: Prostate cancer cell growth in vitro, PC-3; type: cell-based; conditions: data not shown
[4] = Spontaneous guarding and flinching in prostate model of bone cancer; type: in vivo, mouse; conditions: 30 mg/kg/day in chow from day 14; days 56 and 63; vs vehicle; 2-min observation
[5] = Radiographic assessment of tumor-induced bone remodeling; type: in vivo, mouse
How it was run: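 In the femoral ACE-1 tumor model, compound-formulated chow (average 30 mg/kg/day) or control chow was given ad libitum from day 14 to study end, n=8/group. Radiographs were taken from day 14 and then every 7 days. In blinded analysis, bone lying outside the normal femur diameter (defined from naïve/sham mice) was traced with a mm-calibrated free-form tool. Mean area was calculated per group.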

Rat formalin test = type: in vivo; conditions: 30 mg/kg PO two hours before subplantar formalin; vs vehicle; p<0.05
How it was run: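 SD rats received test compound at 30 mg/kg or vehicle (0.5% HPMC/1% Tween 80/2.5% DMSO) orally, 2 h before subplantar formalin (0.05 mL, 1%). Hind paw licking time was recorded at 5-minute intervals for 30 minutes, covering the acute and inflammatory phases. Data are the average of two independent experiments with six rats per group per trial.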

[6] = test system: Human osteoclast precursors; test: Osteoclast differentiation assay; type: cell-based; conditions: six days with CSF-1 and RANKL, up to 10 μM
How it was run: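 Human osteoclast precursors were cultured at 37°C, 5% CO2, with CSF-1 (33 ng/mL), RANKL (66 ng/mL) and test compound (up to 10 μM) or 0.2% DMSO for 6 days. After a medium change, cells were incubated 1 more day. Supernatant acid phosphatase (TRAP5b) was read at 405 nm. Results are expressed as percent inhibition relative to vehicle with or without CSF-1, from six independent experiments.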

[7] = ref [4],[16],[19]; cited from earlier work
LNCaP = test: Prostate cancer cell growth in vitro, LNCaP; type: cell-based; conditions: data not shown
[8] = three day growth assay, CellTiter-Glo
[9] = 30 mg/kg/day in chow, distal and proximal ends of femur, vs vehicle, p<0.05
[10] = sustained administration 30 mg/kg/day in chow

Structure (SMILES) | effect on cell growth (sensitivity) (parental ACE1 cells) | effect on cell growth (sensitivity) [1] | concentration up to which no effect on cell growth (not sensitive) (parental ACE1 cells; [8]) | viability of cancer cells in tumor cell colony ([2]; GFP+ prostate cancer cells in bone sections, day 65) | number of CD68+ cells per tissue volume ([2]; day 65 post-tumor cell injection, chronic treatment, vs vehicle, p<0.05) | number of cancer cell colonies [3, 9] | total tumor burden area [3, 9] | attenuation of disease progression [3, 10] | concentration up to which no effect on cell growth (not sensitive) [1, 8] | effect on prostate cancer cell growth (PC-3) | time spent guarding tumor-bearing limb [4] | extra-periosteal bone formation (periosteal reaction area) ([5]; 30 mg/kg/day in chow from day 14, days 14–63, vs vehicle, p<0.05) | overall radio-opacity of tumor-bearing femur ([5]; 30 mg/kg/day in chow, vs prostate cancer + vehicle) | attenuation of tumor-induced bone remodeling [5, 10] | hind paw licking time, acute phase (0–5 minutes) (Rat formalin test) | hind paw licking time, inflammatory phase (10–30 minutes) (Rat formalin test) | osteoclast differentiation (acid phosphatase activity, TRAP5b) [6] | crossing of the blood brain barrier [7] | effect on prostate cancer cell growth (LNCaP)
Cn1c(=O)n(-c2ccc(C(C)(C)C#N)cc2)c2c3cc(-c4cnc5ccccc5c4)ccc3ncc21 [BEZ-235, reference compound] | sensitive | sensitive | – | – | – | – | – | – | – | – | – | – | – | – | – | – | – | – | –
FC(F)(F)c1ccc(CNc2ccc(Cc3c[nH]c4ncc(Cl)cc34)cn2)cn1 [PLX3397] | did not affect | – | > 10 µM | little effect | significantly reduced | significantly reduced | significantly reduced | approximately 50% | > 10 µM | did not affect | reduced | significantly reduced | increase | approximately 50% | analgesic effects | analgesic effects | inhibited | does cross the blood brain barrier | did not affect
CN[C@@H]1C[C@H]2O[C@@](C)([C@@H]1OC)n1c3ccccc3c3c4c(c5c6ccccc6n2c5c31)C(=O)NC4 [staurosporine, reference compound] | sensitive | sensitive | – | – | – | – | – | – | – | – | – | – | – | – | – | – | – | – | –
